The values below come from ChEMBL document CHEMBL1139390, “Synthesis and biological studies of different duocarmycin based glycosidic prodrugs for their use in the antibody-directed enzyme prodrug therapy” (J Med Chem, 2009).

Series [1] deals with A549. As to the kind of experiment: Cytotoxicity against human A549 cells after 24 hrs by HTCFA. Type of series: functional, cell-based. Conditions: A549, 24 h. The method in brief: (§1)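 Clonogenic (HTCFA) assay on adherent A549 cells seeded in triplicate at 10^2–10^5 cells per well; after 24 h, medium replaced by serum-free UltraCulture and cells exposed 24 h to 6–8 concentrations from fresh DMSO solutions (final DMSO 1%).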

In series [2] the test system is A549. As to the kind of experiment: Cytotoxicity against human A549 cells after 24 hrs in presence of cleaving enzyme by HTCFA. Type of series: functional, cell-based. Particulars: A549, 24 h. The method in brief: as §1
The subject of series [3] is A549. In words: Ratio of IC50 for human A549 cells to IC50 for human A549 cells in presence of cleaving enzyme. Type of series: functional. The method in brief:
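QIC50 is the IC50 of the prodrug alone divided by its IC50 with the cleaving glycosidase present. Both values come from the 24 h exposure A549 clonogenic assay with 9–10 days of outgrowth and methylene blue colony counts.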

Series [4] is described as follows: Stability in ultraculture medium after 24 hrs by HPLC-MS. Format: physicochemical. Conditions: read-out: Stability. The method in brief: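 Compound held in UltraCulture medium at 37 °C for 24 h. The fraction remaining was quantified by HPLC-MS peak area (AUC) on a C12 reversed-phase column.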

`C[C@@H](Cl)[C@@H]1CN(C(=O)c2cc3cc(OCCN(C)C)ccc3[nH]2)c2cc(O)c3ccccc3c21` gave an IC50 in series [1] of 0.75 nM.
Regarding `C[C@@H](Cl)[C@@H]1CN(C(=O)c2cc3cc(OCCN(C)C)ccc3[nH]2)c2cc(O[C@@H]3O[C@H](CO)[C@H](O)[C@H](O)[C@H]3O)c3ccccc3c21`, the figures for the IC50 in series [1] and in series [2] were 3600 nM and 0.8 nM, respectively. Moreover, the “Ratio IC50” value in series [3] is listed as 4800. Moreover, the remaining at 24 h in series [4] is 27%.
The molecule `C[C@H]1[C@@H]2CN(C(=O)c3cc4cc(OCCN(C)C)ccc4[nH]3)C3=CC(=O)c4ccccc4[C@@]312` showed an IC50 in series [1] of 0.75 nM.

A word on the IC50: it is the point on the concentration scale where inhibition reaches its midpoint.
